The RNAGym collection of RNA variant scans (doi:10.1038/nmeth.2970)

B1: NELF-E aptamer (parent)
chain: CCCAACGACUGCCGAGCGAGAUUACGCUUGAGCGCCCCACUGAGGAUGCCCACGGGCGAUUGGGGCACGG

Variants of: B1
Assay: HiTS-RAP
Conditions: with NELF-E (Drosophila)
How it was run: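 Aptamer DNA templates bearing a T7 promoter and a ter site were sequenced on an Illumina GAIIx flowcell. T7 RNA polymerase then transcribed them in situ, and GST-Tus halted transcription over 30 minutes at 37°C. After a 30-minute room-temperature equilibration with NELF-E-mOrange at 0.064 to 1000 nM in HEPES binding buffer, clusters were imaged, using only the first binding curve. Intensities normalised to sequencing intensity were averaged per sequence and fitted with weighted Hill fits to give Kd, retaining only fits whose variance stayed under 1,000,000.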

| Variant | Kd [nM] |
| --- | --- |
| C6G A59G | 54.9 |
| C6G A59U | 25.7 |
| C6G A67G | 6.07 |
| C6G A67U | 6.45 |
| C6G C9G | 5.38 |
| C6G C9U | 5.58 |
| C6G C12A | 6.77 |
| C6G C12G | 5.68 |
| C6G C12U | 5.53 |
| C6G C13G | 5.09 |
| C6G C13U | 4.96 |
| C6G C17G | 5.02 |
| C6G C17U | 6.03 |
| C6G C25G | 5.65 |
| C6G C25U | 5.65 |
| C6G C27U | 5.23 |
| C6G C33G | 5.77 |
| C6G C33U | 5.41 |
| C6G C35G | 7.18 |
| C6G C35U | 16.8 |
| C6G C36U | 7.42 |
| C6G C37A | 18.7 |
| C6G C37U | 23.4 |
| C6G C38A | 45.1 |

| Variant | Kd [nM] |
| --- | --- |
| C6G C38U | 10.4 |
| C6G C40G | 8.23 |
| C6G C40U | 70.3 |
| C6G C49G | 8.75 |
| C6G C49U | 20.2 |
| C6G C50G | 5.53 |
| C6G C50U | 16.1 |
| C6G C51U | 7.16 |
| C6G C53G | 7.67 |
| C6G C53U | 4.15 |
| C6G C57G | 6.54 |
| C6G C57U | 6.1 |
| C6G C66A | 5.34 |
| C6G C66U | 5.41 |
| C6G G7A | 6.58 |
| C6G G7C | 7.44 |
| C6G G7U | 5.56 |
| C6G G11A | 6.31 |
| C6G G11U | 5.8 |
| C6G G14A | 5.15 |
| C6G G14U | 6.12 |
| C6G G16A | 5.84 |
| C6G G16U | 6.81 |
| C6G G18A | 4.48 |

| Variant | Kd [nM] |
| --- | --- |
| C6G G18U | 6.37 |
| C6G G20A | 6.35 |
| C6G G20U | 6.34 |
| C6G G26A | 4.39 |
| C6G G26U | 5.54 |
| C6G G30A | 4.52 |
| C6G G30U | 6.84 |
| C6G G32A | 4.6 |
| C6G G34A | 8 |
| C6G G34U | 5.79 |
| C6G G42A | 40.3 |
| C6G G42U | 13.8 |
| C6G G44A | 61 |
| C6G G44U | 8.75 |
| C6G G45A | 91 |
| C6G G45U | 9.94 |
| C6G G48A | 11.6 |
| C6G G48U | 5.75 |
| C6G G54A | 12.5 |
| C6G G54U | 9.57 |
| C6G G55A | 6.61 |
| C6G G55U | 6.23 |
| C6G G56A | 8.34 |
| C6G G56U | 4.89 |

| Variant | Kd [nM] |
| --- | --- |
| C6G G58U | 6.94 |
| C6G G62A | 21.9 |
| C6G G62U | 7.26 |
| C6G G63A | 19.7 |
| C6G G63U | 10.8 |
| C6G G64A | 7.6 |
| C6G G64C | 6.39 |
| C6G G64U | 6.35 |
| C6G G65A | 4.46 |
| C6G G65U | 6.3 |
| C6G U10A | 5.16 |
| C6G U10C | 5.34 |
| C6G U10G | 4.77 |
| C6G U22C | 5.08 |
| C6G U22G | 5.09 |
| C6G U23A | 5.12 |
| C6G U23C | 4.4 |
| C6G U23G | 4.81 |
| C6G U28A | 5.13 |
| C6G U28C | 9 |
| C6G U28G | 6.54 |
| C6G U29A | 5.51 |
| C6G U29C | 4.69 |
| C6G U29G | 4.97 |

| Variant | Kd [nM] |
| --- | --- |
| C6G U41A | 103 |
| C6G U41C | 64.8 |
| C6G U41G | 5.12 |
| C6G U47A | 10.5 |
| C6G U47G | 6.93 |
| C6G U60A | 10.9 |
| C6G U60C | 10.3 |
| C6G U60G | 5.7 |
| C6G U61A | 38.7 |
| C6G U61C | 74.8 |
| C6G U61G | 7 |
| C6U | 5.29 |
| C6U A8G | 6.02 |
| C6U A8U | 7.13 |
| C6U A15U | 6.25 |
| C6U A19G | 6.06 |
| C6U A21G | 7.12 |
| C6U A24G | 5.94 |
| C6U A31G | 8.72 |
| C6U A39G | 11.6 |
| C6U A52U | 23.1 |
| C6U A59G | 69.1 |
| C6U C9G | 6.57 |
| C6U C9U | 5.38 |

| Variant | Kd [nM] |
| --- | --- |
| C6U C12G | 5.7 |
| C6U C12U | 6.16 |
| C6U C13G | 5.6 |
| C6U C13U | 5.09 |
| C6U C17G | 6.11 |
| C6U C17U | 6.39 |
| C6U C25G | 7.85 |
| C6U G7U | 6.71 |
| C6U G11A | 5.43 |
| C6U G11U | 6.12 |
| C6U G14A | 7.01 |
| C6U G14U | 7.02 |
| C6U G16U | 6.67 |
| C6U G20U | 8.79 |
| C6U G26A | 4.04 |
| C6U G34A | 6.54 |
| C6U G42A | 52.7 |
| C6U G54A | 14.5 |
| C6U G55A | 7.75 |
| C6U G56U | 6.57 |
| C6U U10G | 5.57 |
| C6U U22G | 5.57 |
| C6U U23G | 6.14 |
| C6U U29A | 5.66 |

| Variant | Kd [nM] |
| --- | --- |
| C6U U29G | 5.8 |
| C6U U41A | 82.3 |
| C6U U41C | 81.8 |
| C6U U41G | 5.16 |
| C6U U61A | 38.1 |
| G7A | 5.61 |
| G7A A8C | 5.87 |
| G7A A8G | 6.39 |
| G7A A8U | 8.46 |
| G7A A19U | 8.57 |
| G7A A24G | 6.73 |
| G7A A39G | 12.1 |
| G7A C9G | 5.55 |
| G7A C12G | 6.93 |
| G7A C13G | 6.51 |
| G7A G11U | 7.32 |
| G7A G14U | 6.75 |
| G7A G16U | 5.55 |
| G7A G63A | 14.4 |
| G7A U10G | 5.66 |
| G7A U22G | 7 |
| G7A U23G | 5.95 |
| G7A U29G | 6.46 |
